Measured values reported in ChEMBL document CHEMBL1140169, “Discovery of novel PPAR ligands by a virtual screening approach based on pharmacophore modeling, 3D shape, and electrostatic similarity screening” (J Med Chem, 2008).
Activity calls are given as the source filed them. The rule behind the calls is not given here.

How the values were obtained:
[1] = molecular target: T1, Peroxisome proliferator-activated receptor delta (Homo sapiens, UniProt Q03181); assay: Displacement of fluorescent pan PPAR agonist form GST-tagged human PPARdelta ligand binding domain by FRET assay
T1 sequence (Q03181 whole entry): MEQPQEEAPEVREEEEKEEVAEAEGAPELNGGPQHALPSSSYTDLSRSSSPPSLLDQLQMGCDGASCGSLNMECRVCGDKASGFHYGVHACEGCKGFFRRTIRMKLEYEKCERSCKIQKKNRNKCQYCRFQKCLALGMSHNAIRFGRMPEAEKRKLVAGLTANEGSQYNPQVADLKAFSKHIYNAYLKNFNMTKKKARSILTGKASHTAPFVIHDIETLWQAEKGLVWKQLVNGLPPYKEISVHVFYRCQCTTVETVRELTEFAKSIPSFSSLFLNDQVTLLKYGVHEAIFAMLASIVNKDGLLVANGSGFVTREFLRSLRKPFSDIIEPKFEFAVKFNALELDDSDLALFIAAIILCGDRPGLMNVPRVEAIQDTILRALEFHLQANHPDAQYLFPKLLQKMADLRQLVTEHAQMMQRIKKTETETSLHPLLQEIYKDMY
Method in brief: (§1)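 TR-FRET (LanthaScreen) competitive binding: purified GST-tagged PPAR LBD labelled with terbium anti-GST antibody, with a fluorescent pan-PPAR agonist tracer. Displacement was read as RFU over dose-response series in triplicate. IC50 came from a one-site sigmoidal fit. Reference ligands were GW7647 (PPARα) and L165041 (PPARδ).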

[2] = molecular target: T2, Peroxisome proliferator-activated receptor alpha (Homo sapiens, UniProt Q07869); assay: Displacement of fluorescent pan PPAR agonist form GST-tagged human PPARalpha ligand binding domain by FRET assay; method in brief: as §1
T2 sequence (Q07869 whole entry): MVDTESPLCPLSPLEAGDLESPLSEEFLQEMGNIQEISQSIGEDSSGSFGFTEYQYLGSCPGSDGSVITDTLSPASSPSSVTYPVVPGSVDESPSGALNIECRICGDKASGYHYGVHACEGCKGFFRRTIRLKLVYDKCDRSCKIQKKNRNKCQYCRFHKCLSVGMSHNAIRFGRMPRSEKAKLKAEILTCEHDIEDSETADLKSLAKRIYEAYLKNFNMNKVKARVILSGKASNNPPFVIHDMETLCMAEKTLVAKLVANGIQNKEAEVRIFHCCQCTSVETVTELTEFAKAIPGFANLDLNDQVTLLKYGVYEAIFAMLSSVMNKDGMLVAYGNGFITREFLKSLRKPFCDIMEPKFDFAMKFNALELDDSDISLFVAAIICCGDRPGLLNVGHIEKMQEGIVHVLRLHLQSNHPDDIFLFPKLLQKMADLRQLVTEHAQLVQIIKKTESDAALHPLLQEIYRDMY

[3] = molecular target: T3, Peroxisome proliferator-activated receptor alpha (Homo sapiens) (UniProt Q07869); assay: Activation of human PPARalpha ligand binding domain expressed in mouse Hepa 1-6 cells co-transfected with fused Gal4-DBD at 10 uM after 18 hrs by luciferase reporter gene assay relative to GW-7647; assay type: cell-based
T3 sequence (whole entry): T2 sequence (Q07869 whole entry)
Method in brief: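 Gal4-hPPARα-LBD/UAS-luciferase transactivation in Hepa 1-6 cells (Metafectene transfection, β-gal normalization). Compound at 10 µM was added 6 h post-transfection and read 18 h later. Activity is given as percent of the response to 30 nM GW7647. Triplicates measured in duplicate.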

[4] = molecular target: T3, Peroxisome proliferator-activated receptor alpha (Homo sapiens); assay: Activation of human PPARalpha ligand binding domain expressed in mouse Hepa 1-6 cells co-transfected with fused Gal4-DBD at 0.1 to 10 uM by luciferase reporter gene assay relative to control; assay type: cell-based
Method in brief: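 Hepa 1-6 cells (MEM, 10% FCS, penicillin/streptomycin) transfected at 50–70% confluence using Metafectene with Gal4-hPPARα-LBD (0.001 µg plus 0.099 µg pBSK), 4xUAS-TK-Luc reporter and CMV-β-galactosidase. Six hours later, compound was added at 0.1, 1 and 10 µM. Lysis and luminometry after 18 h. Luciferase normalized to β-gal, expressed as fold induction over 0.1% DMSO vehicle. Triplicates, each measured in duplicate.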

[5] = molecular target: T4, Peroxisome proliferator-activated receptor delta (Homo sapiens) (UniProt Q03181); assay: Antagonist activity at human PPARdelta ligand binding domain expressed in MEF cells co-transfected with Gal4-DBD assessed as reduction of L165041-induced transactivation response at 1 uM by luciferase reporter gene assay; assay type: cell-based
T4 sequence (whole entry): T1 sequence (Q03181 whole entry)
Method in brief: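 MEFs transfected with Gal4-hPPARδ-LBD, UAS-luciferase reporter and CMV-β-gal. Starting 6 h post-transfection, cells were co-treated with 1 µM L165041 and a range of compound doses. After 18 h, β-gal-normalized luciferase was compared with the L165041 response. Triplicates measured in duplicate.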

[6] = molecular target: T5, Peroxisome proliferator-activated receptor gamma (Homo sapiens, UniProt P37231)
T5 sequence (P37231 whole entry): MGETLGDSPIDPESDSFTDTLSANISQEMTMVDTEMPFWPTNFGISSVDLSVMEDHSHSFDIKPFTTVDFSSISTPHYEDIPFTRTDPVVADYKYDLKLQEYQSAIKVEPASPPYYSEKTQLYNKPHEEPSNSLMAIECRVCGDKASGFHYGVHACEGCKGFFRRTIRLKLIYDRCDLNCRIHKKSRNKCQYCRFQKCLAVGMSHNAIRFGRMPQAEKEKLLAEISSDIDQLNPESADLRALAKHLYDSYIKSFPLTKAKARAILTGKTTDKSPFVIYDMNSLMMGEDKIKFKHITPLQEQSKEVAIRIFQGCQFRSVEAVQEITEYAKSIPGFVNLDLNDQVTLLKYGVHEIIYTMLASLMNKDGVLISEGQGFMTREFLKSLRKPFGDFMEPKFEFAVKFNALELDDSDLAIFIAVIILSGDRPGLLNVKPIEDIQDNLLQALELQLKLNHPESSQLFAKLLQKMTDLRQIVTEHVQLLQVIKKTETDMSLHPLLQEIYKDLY

[7] = molecular target: T6, Peroxisome proliferator-activated receptor gamma (Homo sapiens) (UniProt P37231); assay: Activation of human PPARgamma ligand binding domain expressed in MEF cells co-transfected with fused Gal4-DBD at 10 uM after 18 hrs by luciferase reporter gene assay relative to rosiglitazone; assay type: cell-based
T6 sequence (whole entry): T5 sequence (P37231 whole entry)
Method in brief: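 MEFs (DMEM, 10% calf serum) transfected with Gal4-hPPARγ-LBD, 4xUAS-TK-Luc and CMV-β-gal by Metafectene. Compound at 10 µM was added 6 h later and luciferase/β-gal read after 18 h. Activity is expressed as percent of the response to 1 µM rosiglitazone. Triplicates measured in duplicate.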

| SMILES | IC50 [1] [µM] | IC50 [2] [µM] | Activity [3] [%] | Activity [4] | Activity [5] | IC50 [6] [µM] | Activity [7] [%] |
| --- | --- | --- | --- | --- | --- | --- | --- |
| O=C(O)c1ccc(COc2ccc3ccccc3c2/C=N/c2ccc(N3CCOCC3)cc2)cc1 | 34 | 43 | 15 | Active | – | – | – |
| CCOC(=O)C[C@H](C)NC(=O)c1csc(C2CCN(C(=O)c3c(F)cccc3Cl)CC2)n1 | – | – | 20 | Active | – | 44 | 15 |

More lines, now with the values ahead:

| IC50 [1] [µM] | IC50 [2] [µM] | Activity [3] [%] | Activity [4] | Activity [5] | IC50 [6] [µM] | Activity [7] [%] | SMILES |
| --- | --- | --- | --- | --- | --- | --- | --- |
| 7.2 | – | – | Active | Active | 13 | 20 | COC(=O)c1ccc(NC(=O)C[C@H]2C(=O)N(c3cccc(OC)c3)C(=O)N2Cc2ccc(OC)cc2)cc1 |
| – | 1.5 | 40 | Active | – | – | – | CCOC(=O)N1CCc2c(sc(NC(=O)Cc3ccc(OC)cc3)c2C(=O)Nc2ccc(C(=O)OC)cc2)C1 |
| 390 | 1 | 15 | Active | – | – | – | CCn1c(SCC(=O)Nc2ccc(C(=O)O)cc2)nnc1-c1cc2cccc(OC)c2o1 |
